# Data taken from ChEMBL document CHEMBL5058577, “EUbOPEN Chemogenomics Library 2 (Multiplex)” (2022).
# Tested on: Fibroblast
# Experiment: Multiplex assay against human fibroblast
# Assay type: toxicity, cell-based
# How it was run: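 On a CQ1 microscope at 37°C and 5% CO2, live cells were imaged after compound addition. They had been stained at seeding with Hoechst33342, BioTracker Green Microtubule Cytoskeleton Dye, MitoTracker Red and Annexin V Alexa Fluor 680. CellPathfinder machine-learning gating assigned cells to Hoechst high-intensity objects or normal cells, normal cells to healthy, pyknosed or fragmented nuclei, and pyknosed cells to mitotic or apoptotic. Tubulin, mitochondrial-mass and membrane-permeability phenotypes are per cents of healthy-nucleus cells.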
# [1] = 12 h, 1 µM, compound concentration 1 uM, replicate 1
# [2] = 12 h, 1 µM, compound concentration 1 uM, replicate 2
# [3] = 12 h, 10 µM, compound concentration 10 uM, replicate 1
# [4] = 12 h, 10 µM, compound concentration 10 uM, replicate 2
# [5] = 24 h, 1 µM, compound concentration 1 uM, replicate 1
# [6] = 24 h, 1 µM, compound concentration 1 uM, replicate 2
# [7] = 24 h, 10 µM, compound concentration 10 uM, replicate 1
# [8] = 24 h, 10 µM, compound concentration 10 uM, replicate 2
# [9] = 48 h, 1 µM, compound concentration 1 uM, replicate 1
# [10] = 48 h, 1 µM, compound concentration 1 uM, replicate 2
# [11] = 48 h, 10 µM, compound concentration 10 uM, replicate 1
# [12] = 48 h, 10 µM, compound concentration 10 uM, replicate 2
smiles,measurement,setting,value
COc1cc(C(=O)N(CCCc2ccccc2)Cc2ccc(CC(=O)O)cc2)cc(OC)c1C,Population Apoptotic (%),[1],63%
same,Population Fragmented Nuclei (%),[1],14%
same,Population Healthy Nuclei (%),[1],73%
same,Population Hoechst High Intensity Objects (%),[1],2%
same,Population Membrane Permeable-Phenotype (%),[1],0%
same,Population Mitochondria Different-Phenotype (%),[1],0%
same,Population Mitotic Cells (%),[1],36%
same,Population Normal (%),[1],97%
same,Population Pyknosed Nuclei (%),[1],12%
same,Population Tubulin-Different-Phenotype (%),[1],15%
same,Total Cell Count,[1],160
same,Population Apoptotic (%),[2],42%
same,Population Fragmented Nuclei (%),[2],37%
same,Population Healthy Nuclei (%),[2],45%
same,Population Hoechst High Intensity Objects (%),[2],4%
same,Population Membrane Permeable-Phenotype (%),[2],11%
same,Population Mitochondria Different-Phenotype (%),[2],5%
same,Population Mitotic Cells (%),[2],57%
same,Population Normal (%),[2],95%
same,Population Pyknosed Nuclei (%),[2],16%
same,Population Tubulin-Different-Phenotype (%),[2],36%
same,Total Cell Count,[2],176
same,Population Apoptotic (%),[3],41%
same,Population Fragmented Nuclei (%),[3],16%
same,Population Healthy Nuclei (%),[3],70%
same,Population Hoechst High Intensity Objects (%),[3],2%
same,Population Membrane Permeable-Phenotype (%),[3],0%
same,Population Mitochondria Different-Phenotype (%),[3],5%
same,Population Mitotic Cells (%),[3],58%
same,Population Normal (%),[3],97%
same,Population Pyknosed Nuclei (%),[3],12%
same,Population Tubulin-Different-Phenotype (%),[3],28%
same,Total Cell Count,[3],197
same,Population Apoptotic (%),[4],45%
same,Population Fragmented Nuclei (%),[4],25%
same,Population Healthy Nuclei (%),[4],61%
same,Population Hoechst High Intensity Objects (%),[4],4%
same,Population Membrane Permeable-Phenotype (%),[4],7%
same,Population Mitochondria Different-Phenotype (%),[4],4%
same,Population Mitotic Cells (%),[4],54%
same,Population Normal (%),[4],95%
same,Population Pyknosed Nuclei (%),[4],13%
same,Population Tubulin-Different-Phenotype (%),[4],47%
same,Total Cell Count,[4],181
same,Population Apoptotic (%),[5],68%
same,Population Fragmented Nuclei (%),[5],11%
same,Population Healthy Nuclei (%),[5],77%
same,Population Hoechst High Intensity Objects (%),[5],1%
same,Population Membrane Permeable-Phenotype (%),[5],0%
same,Population Mitochondria Different-Phenotype (%),[5],0%
same,Population Mitotic Cells (%),[5],31%
same,Population Normal (%),[5],98%
same,Population Pyknosed Nuclei (%),[5],10%
same,Population Tubulin-Different-Phenotype (%),[5],13%
same,Total Cell Count,[5],156
same,Population Apoptotic (%),[6],52%
same,Population Fragmented Nuclei (%),[6],44%
same,Population Healthy Nuclei (%),[6],41%
same,Population Hoechst High Intensity Objects (%),[6],4%
same,Population Membrane Permeable-Phenotype (%),[6],1%
same,Population Mitochondria Different-Phenotype (%),[6],6%
same,Population Mitotic Cells (%),[6],48%
same,Population Normal (%),[6],95%
same,Population Pyknosed Nuclei (%),[6],13%
same,Population Tubulin-Different-Phenotype (%),[6],28%
same,Total Cell Count,[6],189
same,Population Apoptotic (%),[7],55%
same,Population Fragmented Nuclei (%),[7],12%
same,Population Healthy Nuclei (%),[7],76%
same,Population Hoechst High Intensity Objects (%),[7],1%
same,Population Membrane Permeable-Phenotype (%),[7],1%
same,Population Mitochondria Different-Phenotype (%),[7],6%
same,Population Mitotic Cells (%),[7],45%
same,Population Normal (%),[7],98%
same,Population Pyknosed Nuclei (%),[7],10%
same,Population Tubulin-Different-Phenotype (%),[7],25%
same,Total Cell Count,[7],192
same,Population Apoptotic (%),[8],40%
same,Population Fragmented Nuclei (%),[8],25%
same,Population Healthy Nuclei (%),[8],61%
same,Population Hoechst High Intensity Objects (%),[8],4%
same,Population Membrane Permeable-Phenotype (%),[8],5%
same,Population Mitochondria Different-Phenotype (%),[8],0%
same,Population Mitotic Cells (%),[8],59%
same,Population Normal (%),[8],96%
same,Population Pyknosed Nuclei (%),[8],13%
same,Population Tubulin-Different-Phenotype (%),[8],41%
same,Total Cell Count,[8],175
same,Population Apoptotic (%),[9],90%
same,Population Fragmented Nuclei (%),[9],21%
same,Population Healthy Nuclei (%),[9],72%
same,Population Hoechst High Intensity Objects (%),[9],1%
same,Population Membrane Permeable-Phenotype (%),[9],0%
same,Population Mitochondria Different-Phenotype (%),[9],0%
same,Population Mitotic Cells (%),[9],10%
same,Population Normal (%),[9],98%
same,Population Pyknosed Nuclei (%),[9],6%
same,Population Tubulin-Different-Phenotype (%),[9],17%
same,Total Cell Count,[9],168
same,Population Apoptotic (%),[10],52%
same,Population Fragmented Nuclei (%),[10],50%
same,Population Healthy Nuclei (%),[10],41%
same,Population Hoechst High Intensity Objects (%),[10],2%
same,Population Membrane Permeable-Phenotype (%),[10],3%
same,Population Mitochondria Different-Phenotype (%),[10],9%
same,Population Mitotic Cells (%),[10],47%
same,Population Normal (%),[10],97%
same,Population Pyknosed Nuclei (%),[10],8%
same,Population Tubulin-Different-Phenotype (%),[10],40%
same,Total Cell Count,[10],211
same,Population Apoptotic (%),[11],77%
same,Population Fragmented Nuclei (%),[11],25%
same,Population Healthy Nuclei (%),[11],65%
same,Population Hoechst High Intensity Objects (%),[11],2%
same,Population Membrane Permeable-Phenotype (%),[11],1%
same,Population Mitochondria Different-Phenotype (%),[11],5%
same,Population Mitotic Cells (%),[11],22%
same,Population Normal (%),[11],97%
same,Population Pyknosed Nuclei (%),[11],9%
same,Population Tubulin-Different-Phenotype (%),[11],32%
same,Total Cell Count,[11],195
same,Population Apoptotic (%),[12],58%
same,Population Fragmented Nuclei (%),[12],38%
same,Population Healthy Nuclei (%),[12],54%
same,Population Hoechst High Intensity Objects (%),[12],5%
same,Population Membrane Permeable-Phenotype (%),[12],5%
same,Population Mitochondria Different-Phenotype (%),[12],3%
same,Population Mitotic Cells (%),[12],41%
same,Population Normal (%),[12],94%
same,Population Pyknosed Nuclei (%),[12],6%
same,Population Tubulin-Different-Phenotype (%),[12],46%
same,Total Cell Count,[12],187
Cc1ccccc1C(=O)Nc1ccc(C(=O)N2CCCC(N(C)C)c3ccccc32)cc1.Cl (stereo unspecified),Population Apoptotic (%),[1],52%
same,Population Fragmented Nuclei (%),[1],16%
same,Population Healthy Nuclei (%),[1],71%
same,Population Hoechst High Intensity Objects (%),[1],0%
same,Population Membrane Permeable-Phenotype (%),[1],0%
same,Population Mitochondria Different-Phenotype (%),[1],5%
same,Population Mitotic Cells (%),[1],47%
same,Population Normal (%),[1],100%
same,Population Pyknosed Nuclei (%),[1],12%
same,Population Tubulin-Different-Phenotype (%),[1],31%
same,Total Cell Count,[1],167
same,Population Apoptotic (%),[2],36%
same,Population Fragmented Nuclei (%),[2],22%
same,Population Healthy Nuclei (%),[2],55%
same,Population Hoechst High Intensity Objects (%),[2],1%
same,Population Membrane Permeable-Phenotype (%),[2],10%
same,Population Mitochondria Different-Phenotype (%),[2],3%
same,Population Mitotic Cells (%),[2],63%
same,Population Normal (%),[2],98%
same,Population Pyknosed Nuclei (%),[2],21%
same,Population Tubulin-Different-Phenotype (%),[2],45%
same,Total Cell Count,[2],155
same,Population Apoptotic (%),[3],58%
same,Population Fragmented Nuclei (%),[3],26%
same,Population Healthy Nuclei (%),[3],50%
same,Population Hoechst High Intensity Objects (%),[3],1%
same,Population Membrane Permeable-Phenotype (%),[3],1%
same,Population Mitochondria Different-Phenotype (%),[3],12%
same,Population Mitotic Cells (%),[3],41%
same,Population Normal (%),[3],98%
same,Population Pyknosed Nuclei (%),[3],22%
same,Population Tubulin-Different-Phenotype (%),[3],70%
same,Total Cell Count,[3],108
same,Population Apoptotic (%),[4],45%
same,Population Fragmented Nuclei (%),[4],29%
same,Population Healthy Nuclei (%),[4],47%
same,Population Hoechst High Intensity Objects (%),[4],4%
same,Population Membrane Permeable-Phenotype (%),[4],4%
same,Population Mitotic Cells (%),[4],54%
same,Population Normal (%),[4],95%
same,Population Pyknosed Nuclei (%),[4],23%
same,Population Tubulin-Different-Phenotype (%),[4],61%
same,Total Cell Count,[4],109
same,Population Apoptotic (%),[5],38%
same,Population Fragmented Nuclei (%),[5],15%
same,Population Healthy Nuclei (%),[5],76%
same,Population Hoechst High Intensity Objects (%),[5],1%
same,Population Membrane Permeable-Phenotype (%),[5],0%
same,Population Mitochondria Different-Phenotype (%),[5],8%
same,Population Mitotic Cells (%),[5],61%
same,Population Normal (%),[5],98%
same,Population Pyknosed Nuclei (%),[5],8%
same,Population Tubulin-Different-Phenotype (%),[5],30%
same,Total Cell Count,[5],160
same,Population Apoptotic (%),[6],43%
same,Population Fragmented Nuclei (%),[6],28%
same,Population Healthy Nuclei (%),[6],49%
same,Population Hoechst High Intensity Objects (%),[6],5%
same,Population Membrane Permeable-Phenotype (%),[6],8%
same,Population Mitochondria Different-Phenotype (%),[6],2%
same,Population Mitotic Cells (%),[6],56%
same,Population Normal (%),[6],94%
same,Population Pyknosed Nuclei (%),[6],21%
same,Population Tubulin-Different-Phenotype (%),[6],50%
same,Total Cell Count,[6],157
same,Population Apoptotic (%),[7],58%
same,Population Fragmented Nuclei (%),[7],30%
same,Population Healthy Nuclei (%),[7],58%
same,Population Hoechst High Intensity Objects (%),[7],1%
same,Population Membrane Permeable-Phenotype (%),[7],0%
same,Population Mitochondria Different-Phenotype (%),[7],12%
same,Population Mitotic Cells (%),[7],41%
same,Population Normal (%),[7],98%
same,Population Pyknosed Nuclei (%),[7],11%
same,Population Tubulin-Different-Phenotype (%),[7],68%
same,Total Cell Count,[7],111
same,Population Apoptotic (%),[8],57%
same,Population Fragmented Nuclei (%),[8],37%
same,Population Healthy Nuclei (%),[8],42%
same,Population Hoechst High Intensity Objects (%),[8],4%
same,Population Membrane Permeable-Phenotype (%),[8],9%
same,Population Mitochondria Different-Phenotype (%),[8],11%
same,Population Mitotic Cells (%),[8],42%
same,Population Normal (%),[8],95%
same,Population Pyknosed Nuclei (%),[8],20%
same,Population Tubulin-Different-Phenotype (%),[8],72%
same,Total Cell Count,[8],107
same,Population Apoptotic (%),[9],33%
same,Population Fragmented Nuclei (%),[9],13%
same,Population Healthy Nuclei (%),[9],79%
same,Population Hoechst High Intensity Objects (%),[9],3%
same,Population Membrane Permeable-Phenotype (%),[9],0%
same,Population Mitochondria Different-Phenotype (%),[9],4%
same,Population Mitotic Cells (%),[9],66%
same,Population Normal (%),[9],96%
same,Population Pyknosed Nuclei (%),[9],7%
same,Population Tubulin-Different-Phenotype (%),[9],28%
same,Total Cell Count,[9],158
same,Population Apoptotic (%),[10],53%
same,Population Fragmented Nuclei (%),[10],32%
same,Population Healthy Nuclei (%),[10],50%
same,Population Membrane Permeable-Phenotype (%),[10],8%
same,Population Mitochondria Different-Phenotype (%),[10],5%
same,Population Mitotic Cells (%),[10],46%
same,Population Pyknosed Nuclei (%),[10],17%
same,Population Tubulin-Different-Phenotype (%),[10],54%
same,Total Cell Count,[10],155
same,Population Apoptotic (%),[11],91%
same,Population Fragmented Nuclei (%),[11],24%
same,Population Healthy Nuclei (%),[11],60%
same,Population Hoechst High Intensity Objects (%),[11],7%
same,Population Membrane Permeable-Phenotype (%),[11],0%
same,Population Mitochondria Different-Phenotype (%),[11],12%
same,Population Mitotic Cells (%),[11],8%
same,Population Normal (%),[11],92%
same,Population Pyknosed Nuclei (%),[11],14%
same,Population Tubulin-Different-Phenotype (%),[11],51%
same,Total Cell Count,[11],88
same,Population Apoptotic (%),[12],73%
same,Population Fragmented Nuclei (%),[12],43%
same,Population Healthy Nuclei (%),[12],43%
same,Population Hoechst High Intensity Objects (%),[12],3%
same,Population Membrane Permeable-Phenotype (%),[12],8%
same,Population Mitochondria Different-Phenotype (%),[12],14%
same,Population Mitotic Cells (%),[12],26%
same,Population Normal (%),[12],96%
same,Population Pyknosed Nuclei (%),[12],13%
same,Population Tubulin-Different-Phenotype (%),[12],70%
same,Total Cell Count,[12],113
